Screening results from PubChem.
ASAP1 inh: ASAP1 ArfGAP inhibition | ASAP1-stimulated ARF1 GTP hydrolysis, GDP FP detection | inhibition, % at 16.5 µM | Q9ULH1 | actives 0.19% (n = 360,000); in the data active = inhibition above about 25%
Target sequence (Q9ULH1 325-724 limits assumed): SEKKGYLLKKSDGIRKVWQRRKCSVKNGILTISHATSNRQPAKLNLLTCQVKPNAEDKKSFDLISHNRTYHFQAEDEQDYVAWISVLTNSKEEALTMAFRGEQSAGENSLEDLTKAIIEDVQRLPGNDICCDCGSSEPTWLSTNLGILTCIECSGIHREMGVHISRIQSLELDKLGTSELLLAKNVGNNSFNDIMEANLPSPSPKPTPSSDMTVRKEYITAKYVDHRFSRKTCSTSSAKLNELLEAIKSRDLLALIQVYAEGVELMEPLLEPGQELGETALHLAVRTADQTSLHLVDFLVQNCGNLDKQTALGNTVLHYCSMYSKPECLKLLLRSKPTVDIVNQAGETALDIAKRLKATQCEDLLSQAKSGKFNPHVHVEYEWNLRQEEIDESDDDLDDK
ARFGAP1 inhibitor: inhibits rat ARF GTPase activating protein 1. Arfgap1-stimulated ARF1 GTP hydrolysis, GDP FP detection. inhibition, % at 16.5 µM. actives 0.26% (n = 360,000). AID 651572;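 active = inhibition above a per-plate limit, mean inhibition of low control wells plus 3 SD, cut at about 25% in these data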
Target sequence (Q62848 1-136 limits assumed): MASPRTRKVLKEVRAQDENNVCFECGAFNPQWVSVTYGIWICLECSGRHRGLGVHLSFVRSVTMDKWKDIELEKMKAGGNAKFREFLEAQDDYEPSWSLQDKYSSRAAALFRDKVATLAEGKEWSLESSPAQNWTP
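Assay system: Rat Arfgap1 GAP domain (His6, aa 1-136), purified enzyme | Buffer or medium: HEPES 25 mM pH 7.5, NaCl 150 mM, MgCl2, DTT | Schedule: GTP hydrolysis reaction 2 h at 25 °C | Signal: FP of antibody-bound GDP Alexa 633 tracer, ex 620/em 688 nm | Measure: Percent inhibition of Arfgap1-stimulated GTP hydrolysis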
CendR NRP1 mod: modulators of CendR peptide binding to human neuropilin-1 | FAM-RPARPAR peptide binding to NRP-1, fluorescence polarization | inhibition, % at 25 µM | actives 0.85% (n = 360,000) | AID 602438;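 active = inhibition or corrected inhibition above about 18%, plus a signal ratio from 0.5 to 1.5, limit read from the data, passing the limit was not always enough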
V-ATPase pHluor: alters yeast V-ATPase proton transport | S. cerevisiae, pHLuorin cytosolic pH fluorescence | response, % at 10 µM | actives 0.37% (n = 350,000) | AID 504577; in the data active = response mostly above about 7.3%, no sharp cut-off; inactive = mostly below about 5.4%; also: actives read high
Granule exo inh: blocks lytic granule exocytosis. TALL-104 LAMP-1 surface exposure, flow cytometry; cells stimulated with thapsigargin and PMA. inhibition, % at 10 µM. actives 0.66% (n = 360,000). AID 651702;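 active = inhibition above about 55%, limit read from the data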
Each line names hits and unclear results; the compound was inactive in the other large screens. A selection: hits, their analogues and other compounds. The true share with any hit is near 2.2%.

COc1cccc(C(C(=O)NC2CCCCC2)N(Cc2ccco2)C(=O)c2ccccn2)c1 (configuration not stated)	none
CCCCN(C)CCNS(=O)(=O)c1ccc2c(c1)n(C)c(=O)c(=O)n2C	V-ATPase pHluor 18
Cc1cccc(Oc2nc3ccccn3c(=O)c2/C=C(\C#N)C(=O)NC2CCS(=O)(=O)C2)c1C (configuration not stated)	Granule exo inh 68
CCC(=O)c1cn(CC(=O)Nc2ccccc2)c2ccccc12	CendR NRP1 mod 34
Cc1cccc(C)c1-n1nnnc1-c1nc2cc(Br)ccc2[nH]c1=O	Granule exo inh 77 (no result: V-ATPase pHluor)
Cc1ccc(S(=O)(=O)N2CCN(C(=O)c3ccc4nc[nH]c4c3)CC2)cc1	V-ATPase pHluor 14.8
C[C@H](NC(=O)c1nc[nH]c1C(=O)N1CCN(C(=O)OC(C)(C)C)CC1)C(=O)OCc1ccccc1	none
CC(C)(C)n1ncc2c(=O)n(CC(=O)N3CCCC3)cnc21	none
CCCCCCCCSC1=CC(=O)C(OC)=C(OC)C1=O	Granule exo inh 114
Cc1c(C(=O)NCc2cccc(Cl)c2)sc(=O)n1Cc1cccc(F)c1	none (no result: V-ATPase pHluor)
CCOC(=O)C[C@H]1c2cc(F)ccc2S(=O)(=O)N1c1cccc(OC)c1	none
N#Cc1ccc(CSc2ccc(S(=O)(=O)N3CCCCCC3)cn2)cc1	none
COc1cccc(NC(=O)CN(C)C(=O)C23CC4CC(CC(Cl)(C4)C2)C3)c1	CendR NRP1 mod 33
O=C(O)CSc1nnc(-c2ccc(Cl)cc2Cl)n1-c1ccc(Cl)cc1	CendR NRP1 mod 26
C=CCn1c(SCC(=O)Nc2c(C)n(C)n(-c3ccccc3)c2=O)nc2ccccc2c1=O	none
Cc1cc(C)nc(NC(=O)CSc2nn(-c3ccccc3)c(=S)s2)n1	none
CS(=O)(=O)Nc1ccc(C2=NN(C(=O)CCCC(=O)O)C(c3cccs3)C2)cc1 (configuration not stated)	none
CCCCc1cc(=O)oc2cc(OCc3nn[nH]n3)ccc12	V-ATPase pHluor 18
Cc1cc2cc3c(=O)[nH]c(=O)nc-3n(CC(O)C(O)C(O)CO)c2cc1C (configuration not stated)	CendR NRP1 mod 25
Cc1cc(-c2cc(NC(=O)Cc3c(C)[nH]c4ccccc34)ccc2Nc2cccnc2)ccc1F	none (no result: CendR NRP1 mod, V-ATPase pHluor, Granule exo inh)
COC(=O)[C@]12C[C@H](CC(=O)NCc3cccc4ccccc34)C(=O)N(CCC3=CCCCC3)C1=C[C@H](C(C)(C)C)O[C@@H]2C	none (no result: CendR NRP1 mod, V-ATPase pHluor, Granule exo inh)
COc1ccc(C(C)=O)cc1COC(=O)CCNS(=O)(=O)c1ccc(C(C)=O)cc1	CendR NRP1 mod 44
Cc1nnc(SCc2nc3ccccc3s2)n1N	none
O=C(CCNC(=O)c1ccc([N+](=O)[O-])cc1)Nc1cccc(S(=O)(=O)N2CCCCCC2)c1	none
O=C(COC(=O)C1CC(=O)N(Cc2ccccc2)C1)Nc1ccccc1F (configuration not stated)	CendR NRP1 mod 26
CCNC(=O)C1(C)CCCN(Cc2ccccc2-c2ccccc2)C1 (configuration not stated)	CendR NRP1 mod 22.7 (no result: V-ATPase pHluor)
O=C(NN1CCOCC1)c1ccc(Cl)cc1[N+](=O)[O-]	none
O=C(CSc1nc(O)c(Cc2ccccc2)c(=O)n1-c1ccccc1)N1CCOCC1	CendR NRP1 mod 26
COc1ccc(NC(=O)Nc2ccc(Br)cn2)cc1OC	CendR NRP1 mod 47
O=C1OC(N2C(=O)CC[C@H]2C(=O)NCC2CCCO2)c2ccccc21 (some centres not stated)	CendR NRP1 mod 22
O=C(N/N=C/c1ccc(F)cc1)c1cc(-c2ccc3c(c2)OCO3)n[nH]1	none
Cc1ccc(S(=O)(=O)N2CCC(C(N)=O)CC2)cc1[N+](=O)[O-]	CendR NRP1 mod 27
O=C(CCCn1cnc([N+](=O)[O-])n1)Nc1cccc(Cl)c1Cl	CendR NRP1 mod 31
CCC(COC)NCc1cn(-c2ccc(F)cc2F)nc1-c1ccccc1C (configuration not stated)	CendR NRP1 mod 25.7
CC(CN1CCOCC1)OC(=O)c1ccc2c(c1)OCCO2 (configuration not stated)	CendR NRP1 mod 27
COc1cccc(-c2nnc3n2N=C(c2cc(OC)ccc2OC)CS3)c1	none
COc1ccc(C2NC(=O)c3ccccc3O2)cc1 (configuration not stated)	CendR NRP1 mod 23.0
Cc1cc2cc(CNC(=O)Cc3ccc([N+](=O)[O-])cc3)ccc2n1C	CendR NRP1 mod 30
Clc1nssc1=Nc1ccc(Br)cc1	Granule exo inh 59
C[C@@H](N)C(=O)NC[C@H]1O[C@@H](n2cnc3c(N)ncnc32)[C@H](O)[C@@H]1O	none (no result: ASAP1 inh, ARFGAP1 inhibitor)
COc1ccc(Cl)cc1N(CC(=O)NCCSc1ccccn1)S(=O)(=O)c1ccccc1	Granule exo inh 69.2
O=C(CCCc1ccccc1)Nc1ccnn1C1CCN(Cc2ccc(Cl)cc2)CC1	none
CCC(C(=O)NC1CCCC1)n1c2ccccc2c2nc(=O)cc(C)n21 (configuration not stated)	none
CC1(C)Cc2nc3oc4c(=O)n(CC(=O)Nc5ccccc5)cnc4c3cc2CO1	none
Cc1ccc(S(=O)(=O)Nc2ccccc2C(=O)Nc2nc(-c3ccc(F)cc3)cs2)cc1	none
CCCn1c(SCC(=O)Nc2nnc(-c3ccccc3)s2)nnc1-c1ccccn1	CendR NRP1 mod 27
CS(=O)(=O)N1CCN(c2ccc([N+](=O)[O-])c(N3CCOCC3)c2)CC1	CendR NRP1 mod 28
c1ccc(-n2nnnc2NCCCN2CCOCC2)cc1	CendR NRP1 mod 30
COc1cccc(-c2nn(-c3ccc(C)cc3)cc2C(=O)N(C)CC(=O)Nc2cccc(F)c2)c1	none
COc1ccc(S(=O)(=O)N2CCCN(CC(=O)Nc3ccc(NC(C)=O)cc3)CC2)cc1	CendR NRP1 mod 39
O=C1C2C3C=CC(O3)C2C(=O)N1CC(O)c1ccccc1 (configuration not stated)	Granule exo inh 63
O=C(Nn1c(COc2ccccc2)nc2ccccc2c1=O)C(Cl)(Cl)Cl	Granule exo inh 79
Cc1ccc(NC(=S)N(CCCN2CCCC2)Cc2cccn2Cc2ccc(Cl)cc2)cc1C	Granule exo inh 81
Cc1cc2cc(CNC(=O)c3ccc(S(=O)(=O)N(C)C)cc3)ccc2n1C	none
Cc1ccc2cc(CN(CCCN(C)C)C(=O)NCc3ccccc3)c(=O)[nH]c2c1C	CendR NRP1 mod 38
Cc1cc(C(=O)OCC(=O)Nc2cccc(S(=O)(=O)N(C)C)c2)c(C)o1	CendR NRP1 mod 24
O=S1(=O)N[C@H](Cc2ccccc2)COc2cc(Br)ccc21	none (no result: CendR NRP1 mod, V-ATPase pHluor, Granule exo inh)
Cc1cc(C)n2nc(SCC(=O)c3c(N)n(CC(C)C)c(=O)n(C)c3=O)nc2n1	V-ATPase pHluor 17
COC(=O)c1ccc(CN2CCCC(CNC(=O)Cc3ccc(OC)cc3)C2)cc1 (configuration not stated)	none
